Data from ChEMBL document CHEMBL2321753, “Synthesis and biological evaluation of radioiodinated quinacrine-based derivatives for SPECT imaging of Aβ plaques” (Eur J Med Chem, 2013).

Assays:
Lung [1] = experiment: Biodistribution in ddY mouse lung at 0.1 to 0.4 uCi, iv after 2 mins by gamma counting; format: ADME, organism-based; details: in vivo
Procedure, shortened: (§1)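 [125I]ligand (0.1–0.4 µCi) in 100 µL PBS (pH 7.4) containing 30 µL DMSO, injected into the tail vein of ddY mice (5 weeks, 22–25 g). Mice sacrificed at 2, 10, 30 and 60 min. Organs removed, weighed and gamma-counted. Values are % injected dose per gram, except stomach as % dose per organ. Mean (SD) of 3–6 mice per time point.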

Pancreas [2] = experiment: Biodistribution in ddY mouse pancreas at 0.1 to 0.4 uCi, iv after 30 mins by gamma counting; format: ADME, organism-based; details: in vivo, 0.5 h; procedure, shortened: as §1
Brain [3] = experiment: Biodistribution in ddY mouse brain at 0.1 to 0.4 uCi, iv after 60 mins by gamma counting; format: ADME, organism-based; details: in vivo, 1 h; procedure, shortened: as §1
Heart [4] = experiment: Biodistribution in ddY mouse heart at 0.1 to 0.4 uCi, iv after 2 mins by gamma counting; format: ADME, organism-based; details: in vivo; procedure, shortened: as §1
Lung [5] = experiment: Biodistribution in ddY mouse lung at 0.1 to 0.4 uCi, iv after 60 mins by gamma counting; format: ADME, organism-based; details: in vivo, 1 h; procedure, shortened: as §1
Stomach [6] = experiment: Biodistribution in ddY mouse stomach assessed per organ at 0.1 to 0.4 uCi, iv after 60 mins by gamma counting; format: ADME, organism-based; details: in vivo, 1 h; procedure, shortened: as §1
Blood [7] = experiment: Biodistribution in ddY mouse blood at 0.1 to 0.4 uCi, iv after 60 mins by gamma counting; format: ADME, organism-based; details: in vivo, 1 h; procedure, shortened: as §1
Pancreas [8] = experiment: Biodistribution in ddY mouse pancreas at 0.1 to 0.4 uCi, iv after 2 mins by gamma counting; format: ADME, organism-based; details: in vivo; procedure, shortened: as §1
Blood [9] = experiment: Biodistribution in ddY mouse blood at 0.1 to 0.4 uCi, iv after 2 mins by gamma counting; format: ADME, organism-based; details: in vivo; procedure, shortened: as §1
Kidney [10] = experiment: Biodistribution in ddY mouse kidney at 0.1 to 0.4 uCi, iv after 2 mins by gamma counting; format: ADME, organism-based; details: in vivo; procedure, shortened: as §1
Brain [11] = experiment: Biodistribution in ddY mouse brain at 0.1 to 0.4 uCi, iv after 30 mins by gamma counting; format: ADME, organism-based; details: in vivo, 0.5 h; procedure, shortened: as §1
Blood [12] = experiment: Biodistribution in ddY mouse blood at 0.1 to 0.4 uCi, iv after 10 mins by gamma counting; format: ADME, organism-based; details: in vivo; procedure, shortened: as §1
[13] = n-octanol-sodium phosphate buffer partition co-efficient, log D of the compound at pH 7.4 by shake flask method; format: physicochemical
Procedure, shortened: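 Shake-flask partition between n-octanol and sodium phosphate buffer, pH 7.4, shaken 10 min at room temperature, then centrifuged. Weighed 0.5 mL samples of each layer counted. log D from the ratio of cpm per gram of octanol to cpm per gram of buffer; n = 3.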

Kidney [14] = experiment: Biodistribution in ddY mouse kidney at 0.1 to 0.4 uCi, iv after 60 mins by gamma counting; format: ADME, organism-based; details: in vivo, 1 h; procedure, shortened: as §1
Intestine [15] = experiment: Biodistribution in ddY mouse intestine at 0.1 to 0.4 uCi, iv after 10 mins by gamma counting; format: ADME, organism-based; details: in vivo; procedure, shortened: as §1
Kidney [16] = experiment: Biodistribution in ddY mouse kidney at 0.1 to 0.4 uCi, iv after 30 mins by gamma counting; format: ADME, organism-based; details: in vivo, 0.5 h; procedure, shortened: as §1
Stomach [17] = experiment: Biodistribution in ddY mouse stomach assessed per organ at 0.1 to 0.4 uCi, iv after 2 mins by gamma counting; format: ADME, organism-based; details: in vivo; procedure, shortened: as §1
Brain [18] = experiment: Biodistribution in ddY mouse brain at 0.1 to 0.4 uCi, iv after 10 mins by gamma counting; format: ADME, organism-based; details: in vivo; procedure, shortened: as §1
Heart [19] = experiment: Biodistribution in ddY mouse heart at 0.1 to 0.4 uCi, iv after 10 mins by gamma counting; format: ADME, organism-based; details: in vivo; procedure, shortened: as §1
Liver [20] = experiment: Biodistribution in ddY mouse liver at 0.1 to 0.4 uCi, iv after 10 mins by gamma counting; format: ADME, organism-based; details: in vivo; procedure, shortened: as §1
Spleen [21] = experiment: Biodistribution in ddY mouse spleen at 0.1 to 0.4 uCi, iv after 2 mins by gamma counting; format: ADME, organism-based; details: in vivo; procedure, shortened: as §1
Liver [22] = experiment: Biodistribution in ddY mouse liver at 0.1 to 0.4 uCi, iv after 60 mins by gamma counting; format: ADME, organism-based; details: in vivo, 1 h; procedure, shortened: as §1
Pancreas [23] = experiment: Biodistribution in ddY mouse pancreas at 0.1 to 0.4 uCi, iv after 10 mins by gamma counting; format: ADME, organism-based; details: in vivo; procedure, shortened: as §1
Intestine [24] = experiment: Biodistribution in ddY mouse intestine at 0.1 to 0.4 uCi, iv after 30 mins by gamma counting; format: ADME, organism-based; details: in vivo, 0.5 h; procedure, shortened: as §1
Spleen [25] = experiment: Biodistribution in ddY mouse spleen at 0.1 to 0.4 uCi, iv after 60 mins by gamma counting; format: ADME, organism-based; details: in vivo, 1 h; procedure, shortened: as §1
Stomach [26] = experiment: Biodistribution in ddY mouse stomach assessed per organ at 0.1 to 0.4 uCi, iv after 10 mins by gamma counting; format: ADME, organism-based; details: in vivo; procedure, shortened: as §1
Lung [27] = experiment: Biodistribution in ddY mouse lung at 0.1 to 0.4 uCi, iv after 10 mins by gamma counting; format: ADME, organism-based; details: in vivo; procedure, shortened: as §1
Pancreas [28] = experiment: Biodistribution in ddY mouse pancreas at 0.1 to 0.4 uCi, iv after 60 mins by gamma counting; format: ADME, organism-based; details: in vivo, 1 h; procedure, shortened: as §1
Blood [29] = experiment: Biodistribution in ddY mouse blood at 0.1 to 0.4 uCi, iv after 30 mins by gamma counting; format: ADME, organism-based; details: in vivo, 0.5 h; procedure, shortened: as §1
Spleen [30] = experiment: Biodistribution in ddY mouse spleen at 0.1 to 0.4 uCi, iv after 10 mins by gamma counting; format: ADME, organism-based; details: in vivo; procedure, shortened: as §1
Spleen [31] = experiment: Biodistribution in ddY mouse spleen at 0.1 to 0.4 uCi, iv after 30 mins by gamma counting; format: ADME, organism-based; details: in vivo, 0.5 h; procedure, shortened: as §1
Intestine [32] = experiment: Biodistribution in ddY mouse intestine at 0.1 to 0.4 uCi, iv after 60 mins by gamma counting; format: ADME, organism-based; details: in vivo, 1 h; procedure, shortened: as §1
Liver [33] = experiment: Biodistribution in ddY mouse liver at 0.1 to 0.4 uCi, iv after 2 mins by gamma counting; format: ADME, organism-based; details: in vivo; procedure, shortened: as §1
Intestine [34] = experiment: Biodistribution in ddY mouse intestine at 0.1 to 0.4 uCi, iv after 2 mins by gamma counting; format: ADME, organism-based; details: in vivo; procedure, shortened: as §1
Liver [35] = experiment: Biodistribution in ddY mouse liver at 0.1 to 0.4 uCi, iv after 30 mins by gamma counting; format: ADME, organism-based; details: in vivo, 0.5 h; procedure, shortened: as §1
Brain [36] = experiment: Biodistribution in ddY mouse brain at 0.1 to 0.4 uCi, iv after 2 mins by gamma counting; format: ADME, organism-based; details: in vivo; procedure, shortened: as §1
Heart [37] = experiment: Biodistribution in ddY mouse heart at 0.1 to 0.4 uCi, iv after 30 mins by gamma counting; format: ADME, organism-based; details: in vivo, 0.5 h; procedure, shortened: as §1
Kidney [38] = experiment: Biodistribution in ddY mouse kidney at 0.1 to 0.4 uCi, iv after 10 mins by gamma counting; format: ADME, organism-based; details: in vivo; procedure, shortened: as §1
Lung [39] = experiment: Biodistribution in ddY mouse lung at 0.1 to 0.4 uCi, iv after 30 mins by gamma counting; format: ADME, organism-based; details: in vivo, 0.5 h; procedure, shortened: as §1
Heart [40] = experiment: Biodistribution in ddY mouse heart at 0.1 to 0.4 uCi, iv after 60 mins by gamma counting; format: ADME, organism-based; details: in vivo, 1 h; procedure, shortened: as §1
Stomach [41] = experiment: Biodistribution in ddY mouse stomach assessed per organ at 0.1 to 0.4 uCi, iv after 30 mins by gamma counting; format: ADME, organism-based; details: in vivo, 0.5 h; procedure, shortened: as §1
[42] = molecular target: Amyloid-beta precursor protein (Homo sapiens, UniProt P05067); experiment: Displacement of [125I]IMPY from amyloid beta (1 to 42) (unknown origin) after 3 hrs by gamma counting
Procedure, shortened: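 Filtered through GF/B filters and bound radioactivity gamma-counted. IC50 from displacement curves of three independent experiments; Ki calculated with the Cheng–Prusoff equation.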

Amyloid-beta precursor protein, sequence (P05067 whole entry): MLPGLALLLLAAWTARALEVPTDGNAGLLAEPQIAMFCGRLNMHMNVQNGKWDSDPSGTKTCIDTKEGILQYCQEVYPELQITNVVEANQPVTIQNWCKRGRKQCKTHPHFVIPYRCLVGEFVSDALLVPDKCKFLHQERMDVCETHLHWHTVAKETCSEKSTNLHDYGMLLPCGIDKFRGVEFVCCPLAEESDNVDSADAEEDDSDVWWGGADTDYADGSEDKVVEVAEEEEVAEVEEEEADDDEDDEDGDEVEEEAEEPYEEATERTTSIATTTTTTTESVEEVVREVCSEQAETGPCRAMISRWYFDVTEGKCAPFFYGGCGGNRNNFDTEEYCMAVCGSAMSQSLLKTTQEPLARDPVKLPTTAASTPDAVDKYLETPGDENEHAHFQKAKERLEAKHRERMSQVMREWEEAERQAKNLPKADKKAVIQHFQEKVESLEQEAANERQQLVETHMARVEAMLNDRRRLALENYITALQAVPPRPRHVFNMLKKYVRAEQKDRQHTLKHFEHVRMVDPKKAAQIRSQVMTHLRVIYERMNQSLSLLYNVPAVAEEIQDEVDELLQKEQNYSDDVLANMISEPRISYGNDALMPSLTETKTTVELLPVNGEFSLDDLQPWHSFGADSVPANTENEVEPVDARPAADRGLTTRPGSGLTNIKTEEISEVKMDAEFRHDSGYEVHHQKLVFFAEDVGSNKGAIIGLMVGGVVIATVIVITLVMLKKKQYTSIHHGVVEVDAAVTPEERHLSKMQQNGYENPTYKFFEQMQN

COc1ccc2nc3cc([125I])ccc3c(N(C)C)c2c1
Drug uptake (Lung [1]): 79.34 % ID/g
Drug uptake (Pancreas [2]): 7.85 % ID/g
Drug uptake (Brain [3]): 0.23 % ID/g
Drug uptake (Heart [4]): 16.28 % ID/g
Drug uptake (Lung [5]): 21.84 % ID/g
Drug uptake (Stomach [6]): 1.4 %ID
Drug uptake (Blood [7]): 0.64 % ID/g
Drug uptake (Pancreas [8]): 5.21 % ID/g
Drug uptake (Blood [9]): 4.76 % ID/g
Drug uptake (Kidney [10]): 16.71 % ID/g
Drug uptake (Brain [11]): 0.28 % ID/g
Drug uptake (Blood [12]): 1.97 % ID/g
logD [13]: 2.19
Drug uptake (Kidney [14]): 16.34 % ID/g
Drug uptake (Intestine [15]): 3.13 % ID/g
Drug uptake (Kidney [16]): 21.56 % ID/g
Drug uptake (Stomach [17]): 1.37 %ID
Drug uptake (Brain [18]): 0.26 % ID/g
Drug uptake (Heart [19]): 11.2 % ID/g
Drug uptake (Liver [20]): 11.77 % ID/g
Drug uptake (Spleen [21]): 6.94 % ID/g
Drug uptake (Liver [22]): 12.55 % ID/g
Drug uptake (Pancreas [23]): 6.5 % ID/g
Drug uptake (Intestine [24]): 5.33 % ID/g
Drug uptake (Spleen [25]): 11.22 % ID/g
Drug uptake (Stomach [26]): 2.18 %ID
Drug uptake (Lung [27]): 57.02 % ID/g
Drug uptake (Pancreas [28]): 9.81 % ID/g
Drug uptake (Blood [29]): 1.26 % ID/g
Drug uptake (Spleen [30]): 9.65 % ID/g
Drug uptake (Spleen [31]): 14.49 % ID/g
Drug uptake (Intestine [32]): 6.5 % ID/g
Drug uptake (Liver [33]): 10.85 % ID/g
Drug uptake (Intestine [34]): 2.22 % ID/g
Drug uptake (Liver [35]): 16.43 % ID/g
Drug uptake (Brain [36]): 0.33 % ID/g
Drug uptake (Heart [37]): 9.08 % ID/g
Drug uptake (Kidney [38]): 18.16 % ID/g
Drug uptake (Lung [39]): 46.47 % ID/g
Drug uptake (Heart [40]): 4.33 % ID/g
Drug uptake (Stomach [41]): 2.21 %ID

CNc1c2ccc(I)cc2nc2ccc(OC)cc12
Ki [42]: 13.8 nM

COc1c2ccc(I)cc2nc2ccc(N(C)C)cc12
Ki [42]: 30 nM

COc1ccc2nc3cc(I)ccc3c(N(C)C)c2c1
Ki [42]: 121 nM

COc1ccc2nc3cc([125I])ccc3c(N)c2c1
Drug uptake (Lung [1]): 9.91 % ID/g
Drug uptake (Pancreas [2]): 4.98 % ID/g
Drug uptake (Brain [3]): 0.19 % ID/g
Drug uptake (Heart [4]): 4.46 % ID/g
Drug uptake (Lung [5]): 1.4 % ID/g
Drug uptake (Stomach [6]): 1.74 %ID
Drug uptake (Blood [7]): 0.49 % ID/g
Drug uptake (Pancreas [8]): 4.34 % ID/g
Drug uptake (Blood [9]): 1.15 % ID/g
Drug uptake (Kidney [10]): 9.81 % ID/g
Drug uptake (Brain [11]): 1.27 % ID/g
Drug uptake (Blood [12]): 2.09 % ID/g
logD [13]: 2.13
Drug uptake (Kidney [14]): 3.58 % ID/g
Drug uptake (Intestine [15]): 14.19 % ID/g
Drug uptake (Kidney [16]): 12.64 % ID/g
Drug uptake (Stomach [17]): 0.99 %ID
Drug uptake (Brain [18]): 3.16 % ID/g
Drug uptake (Heart [19]): 4.57 % ID/g
Drug uptake (Liver [20]): 14.79 % ID/g
Drug uptake (Spleen [21]): 4.7 % ID/g
Drug uptake (Liver [22]): 2.84 % ID/g
Drug uptake (Pancreas [23]): 11.52 % ID/g
Drug uptake (Intestine [24]): 17.49 % ID/g
Drug uptake (Spleen [25]): 3.28 % ID/g
Drug uptake (Stomach [26]): 6.58 %ID
Drug uptake (Lung [27]): 14.29 % ID/g
Drug uptake (Pancreas [28]): 0.76 % ID/g
Drug uptake (Blood [29]): 1.46 % ID/g
Drug uptake (Spleen [30]): 14.65 % ID/g
Drug uptake (Spleen [31]): 10.6 % ID/g
Drug uptake (Intestine [32]): 11.2 % ID/g
Drug uptake (Liver [33]): 6.24 % ID/g
Drug uptake (Intestine [34]): 1.86 % ID/g
Drug uptake (Liver [35]): 8.4 % ID/g
Drug uptake (Brain [36]): 1.35 % ID/g
Drug uptake (Heart [37]): 2.26 % ID/g
Drug uptake (Kidney [38]): 22.51 % ID/g
Drug uptake (Lung [39]): 5.04 % ID/g
Drug uptake (Heart [40]): 0.49 % ID/g
Drug uptake (Stomach [41]): 6.66 %ID
